Laboratory results taken from PubChem BioAssay AID602223 (Southern Research Specialized Biocontainment Screening …, 2012).
Results filed as inconclusive are left out. The source made the active and inactive calls.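 How the source made its calls: active means inhibition of 30% or more at any tested concentration; inactive means the rest, inconclusive results apart.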

Target: M1-family alanyl aminopeptidase (Plasmodium falciparum 3D7)
Test: malaria M1 alanyl aminopeptidase inhibitors – biochemical, QFRET, H-Leu-NHMec substrate, set 2, selectivity assay for PfM17LAP inhibitor project, dose response (AID 602223)
Conditions: recombinant PfM1AAP, H-Leu-NHMec fluorogenic cleavage; for inhibition: at 100 µM (top of the series)
Summary of the method: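 System: recombinant protease; also added: 0.1 mM fluorogenic substrate; doses: concentration series from 100 µM down to 0.2 µM; incubation: 90 min, room temperature; detection: fluorescence of liberated NHMec, excitation 370 nm, emission 460 nm; repeats: triplicate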

SMILES: CCCCOc1ccc(CNc2c(N(O)Cc3ccccc3)c(=O)c2=O)cc1
- inhibition: inactive

SMILES: CN(O)C(=O)Cc1ccc(OCc2ccccc2)cc1
- inhibition: inactive

SMILES: O=C(Cc1ccc(Oc2ccccc2)cc1)NO
- IC50: 5.45 µM

SMILES: CCCCOc1ccc(C(=O)NO)cc1
- IC50: 99.1 µM

SMILES: COc1ccc(CCCC(=O)NO)cc1
- IC50: 95.8 µM

SMILES: CCCCc1ccc(CC(=O)NO)cc1
- IC50: 2.57 µM

SMILES: CCCOc1ccc(CC(=O)OC)cc1
- inhibition: inactive

SMILES: CCCCOc1ccc(CNc2c(N(C)O)c(=O)c2=O)cc1
- inhibition: inactive

SMILES: CC(C)(C(=O)NO)c1ccccc1
- inhibition: inactive

SMILES: CCCCOc1ccc(CC(=O)NO)cc1
- IC50: 14 µM

SMILES: COc1ccc(CC(=O)NO)cc1
- IC50: 4.58 µM

SMILES: CCOc1ccc(CC(=O)NO)cc1
- IC50: 7 µM

SMILES: O=C(Cc1ccc2c(c1)CCCC2)NO
- IC50: 1.41 µM

SMILES: CCCCOc1ccc(CC(=O)O)cc1
- inhibition: inactive

SMILES: CC(C)COc1ccc(CC(=O)NO)cc1
- IC50: 23.2 µM

SMILES: CCCCOc1ccc(CC(=O)N(C)O)cc1
- inhibition: inactive

SMILES: COC(=O)Cc1ccc(OCCN(C)C)cc1
- inhibition: inactive

SMILES: CCCCCCCCCC(=O)NO
- IC50: 13.3 µM

SMILES: Cc1ccc(CC(=O)NO)cc1
- IC50: 5.77 µM

SMILES: O=C(Cc1ccc(OCc2ccccc2)cc1)NO
- IC50: 2.89 µM
